Experimental data taken from ChEMBL document CHEMBL1139845, “Synthesis and biological evaluation of novel 1-deoxy-1-[6-[((hetero)arylcarbonyl)hydrazino]- 9H-purin-9-yl]-N-ethyl-beta-D-ribofuranuronamide derivatives as useful templates for the development of A2B adenosine receptor agonists” (J Med Chem, 2007).

Assays:
[1] = target: T1, Adenosine receptor A3 (Homo sapiens) (UniProt P0DMS8); assay: (§1) Displacement of [125I]AB-MECA from human adenosine A3 receptor expressed in CHO cells; type: cell-based
T1 sequence (whole entry): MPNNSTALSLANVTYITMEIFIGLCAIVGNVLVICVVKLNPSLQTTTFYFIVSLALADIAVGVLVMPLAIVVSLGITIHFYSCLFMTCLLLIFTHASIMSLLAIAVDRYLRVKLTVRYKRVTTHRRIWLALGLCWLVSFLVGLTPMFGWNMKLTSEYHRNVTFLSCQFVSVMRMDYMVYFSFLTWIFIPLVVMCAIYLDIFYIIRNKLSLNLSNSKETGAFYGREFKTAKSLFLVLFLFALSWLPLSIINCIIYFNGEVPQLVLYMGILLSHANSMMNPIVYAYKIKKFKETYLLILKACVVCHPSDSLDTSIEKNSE
How it was run: (§2)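 Membranes from CHO cells expressing hA3, 50 µg protein/assay, pretreated with adenosine deaminase. Incubated with [¹²⁵I]AB-MECA in 50 mM Tris-HCl, 10 mM MgCl₂, 1 mM EDTA, pH 7.4, at 6–8 concentrations of test compound, 60 min at 37 °C. Nonspecific binding defined with 1 µM AB-MECA. GF/B filtration. Ki obtained by Cheng–Prusoff. Mean ± SEM of 3–4 experiments in duplicate.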

Adenosine receptor A3 = target: T2, Adenosine receptor A3 (Homo sapiens, UniProt P0DMS8); assay: as §1; type: cell-based; how it was run: as §2
T2 sequence (P0DMS8 whole entry): T1 sequence (whole entry)

Adenosine receptor A2a = Adenosine receptor A2a (Homo sapiens, UniProt P29274); assay: Displacement of [3H]CGS-21680 from human adenosine A2A receptor expressed in CHO cells; type: cell-based
Adenosine receptor A2a, sequence (P29274 whole entry): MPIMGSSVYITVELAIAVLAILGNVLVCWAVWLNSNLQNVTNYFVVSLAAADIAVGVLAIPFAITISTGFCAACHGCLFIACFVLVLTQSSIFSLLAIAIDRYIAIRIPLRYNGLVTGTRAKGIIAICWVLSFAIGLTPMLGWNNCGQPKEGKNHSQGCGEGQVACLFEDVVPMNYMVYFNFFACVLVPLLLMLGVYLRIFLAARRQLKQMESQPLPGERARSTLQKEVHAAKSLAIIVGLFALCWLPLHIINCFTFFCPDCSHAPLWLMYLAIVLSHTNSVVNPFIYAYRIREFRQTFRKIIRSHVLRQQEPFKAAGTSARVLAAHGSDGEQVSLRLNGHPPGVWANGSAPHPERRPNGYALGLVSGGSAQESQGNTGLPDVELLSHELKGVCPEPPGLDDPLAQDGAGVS

[2] = target: T3, Adenosine receptor A1 (Homo sapiens) (UniProt P30542); assay: (§3) Displacement of [3H]CHA from human adenosine A1 receptor expressed in CHO cells; type: cell-based
T3 sequence (whole entry): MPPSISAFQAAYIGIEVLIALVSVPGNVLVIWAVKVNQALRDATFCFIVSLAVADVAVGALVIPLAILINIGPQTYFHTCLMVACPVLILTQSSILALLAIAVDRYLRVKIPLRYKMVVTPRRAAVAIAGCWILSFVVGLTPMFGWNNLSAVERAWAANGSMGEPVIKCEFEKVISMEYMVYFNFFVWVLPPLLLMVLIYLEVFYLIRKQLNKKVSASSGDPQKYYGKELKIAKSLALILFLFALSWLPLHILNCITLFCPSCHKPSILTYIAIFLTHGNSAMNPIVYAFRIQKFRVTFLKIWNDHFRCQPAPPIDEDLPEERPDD
How it was run: (§4)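 Membranes from hA1 CHO cells, 50 µg protein/assay, pretreated with adenosine deaminase. Incubated with 1 nM [³H]CHA in 50 mM Tris-HCl pH 7.4 at 6–8 concentrations, 150 min at 25 °C. Nonspecific binding defined with 10 µM CHA. GF/B filtration and scintillation counting. Ki obtained by Cheng–Prusoff. Mean ± SEM of 3–4 experiments in duplicate.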

Adenosine receptor A1 = target: T4, Adenosine receptor A1 (Homo sapiens, UniProt P30542); assay: as §3; type: cell-based; how it was run: as §4
T4 sequence (P30542 whole entry): T3 sequence (whole entry)

[3] = target: T5, Adenosine receptor A2b (Homo sapiens) (UniProt P29275); assay: (§5) Activity at human adenosine A2B receptor expressed in CHO cells assessed as stimulation of cAMP levels; type: functional, cell-based; design: concentration or dose not given beside the values
T5 sequence (whole entry): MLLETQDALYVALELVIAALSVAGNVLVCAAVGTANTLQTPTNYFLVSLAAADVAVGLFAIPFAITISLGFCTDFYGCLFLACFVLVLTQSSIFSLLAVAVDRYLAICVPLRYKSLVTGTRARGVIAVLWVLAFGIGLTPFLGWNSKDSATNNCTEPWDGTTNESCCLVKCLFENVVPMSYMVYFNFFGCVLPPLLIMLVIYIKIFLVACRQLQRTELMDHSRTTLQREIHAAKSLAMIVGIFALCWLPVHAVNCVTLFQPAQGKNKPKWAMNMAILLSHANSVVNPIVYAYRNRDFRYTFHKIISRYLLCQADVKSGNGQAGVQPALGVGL
How it was run: (§6)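 Whole CHO cells transfected with human A2B (1 × 10⁶ cells/assay), preincubated 10 min at 37 °C with adenosine deaminase 2 IU/mL and Ro 20-1724 as PDE inhibitor. Ligands (1 nM to 10 µM) were then added for 5 min. Stopped with cold 6% TCA and ether-extracted. cAMP measured by competition binding to bovine adrenal binding protein with [³H]cAMP. Mean ± SEM of 3–4 experiments in duplicate.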

Adenosine receptor A2b = target: T6, Adenosine receptor A2b (Homo sapiens, UniProt P29275); assay: as §5; type: functional, cell-based; how it was run: as §6
T6 sequence (P29275 whole entry): T5 sequence (whole entry)

Row | Structure (SMILES) | Activity [1] | Ki (Adenosine receptor A3) | Ki (Adenosine receptor A2a) | Activity [2] | Ki (Adenosine receptor A1) | Activity [3] | EC50 (Adenosine receptor A2b) | Activity (Adenosine receptor A2a) | Activity ([3]; filed as agonist)
1 | CCNC(=O)[C@H]1O[C@@H](n2cnc3c(NNC(=O)c4ccc[nH]4)nc(Cl)nc32)[C@H](O)[C@@H]1O | 11% | > 5 µM | 3.2 µM | – | – | – | – | – | –
2 | CCNC(=O)[C@H]1O[C@@H](n2cnc3c(NNC(=O)c4cc(C)on4)nc(Cl)nc32)[C@H](O)[C@@H]1O | 16% | > 5 µM | > 5 µM | 7% | > 5 µM | 21% | > 5 µM | 3% | –
3 | CCNC(=O)[C@H]1O[C@@H](n2cnc3c(NNC(=O)Cc4cccs4)nc(Cl)nc32)[C@H](O)[C@@H]1O | – | 0.025 µM | – | – | – | – | – | – | –
4 | CCNC(=O)[C@H]1O[C@@H](n2cnc3c(NNC(=O)c4cccnc4)ncnc32)[C@H](O)[C@@H]1O | 17% | > 5 µM | > 5 µM | 11% | > 5 µM | 9% | > 5 µM | 7% | –
5 | CCNC(=O)[C@H]1O[C@@H](n2cnc3c(NNC(=O)c4ccc(C)s4)nc(Cl)nc32)[C@H](O)[C@@H]1O | 17% | > 5 µM | 4.1 µM | – | 2.6 µM | – | – | – | –
6 | CCNC(=O)[C@H]1O[C@@H](n2cnc3c(NNC(=O)c4ccco4)ncnc32)[C@H](O)[C@@H]1O | 23% | > 5 µM | 1.55 µM | – | 1.05 µM | – | – | – | Agonist
7 | CCNC(=O)[C@H]1O[C@@H](n2cnc3c(NNC(=O)c4nc([N+](=O)[O-])cn4C)ncnc32)[C@H](O)[C@@H]1O | 11% | > 5 µM | > 5 µM | 7% | > 5 µM | 14% | > 5 µM | 12% | –
8 | CCNC(=O)[C@H]1O[C@@H](n2cnc3c(NNC(=O)c4ccccc4)nc(Cl)nc32)[C@H](O)[C@@H]1O | 45% | > 5 µM | > 5 µM | 37% | > 5 µM | 5% | > 5 µM | 40% | –
9 | CCNC(=O)[C@H]1O[C@@H](n2cnc3c(NNC(=O)c4cc(-c5ccccc5)on4)nc(Cl)nc32)[C@H](O)[C@@H]1O | 15% | > 5 µM | > 5 µM | 5% | > 5 µM | 24% | > 5 µM | 2% | –
10 | CCNC(=O)[C@H]1O[C@@H](n2cnc3c(NNC(=O)c4ccco4)nc(Cl)nc32)[C@H](O)[C@@H]1O | 26% | > 5 µM | 4.95 µM | – | 3.5 µM | – | – | – | –
11 | CCNC(=O)[C@H]1O[C@@H](n2cnc3c(NNC(=O)c4sccc4C)nc(Cl)nc32)[C@H](O)[C@@H]1O | 9% | > 5 µM | 3.8 µM | – | 1.6 µM | – | – | – | –
12 | CCNC(=O)[C@H]1O[C@@H](n2cnc3c(NNC(=O)c4ccc(Br)o4)ncnc32)[C@H](O)[C@@H]1O | 13% | > 5 µM | 1.2 µM | – | 0.78 µM | – | 0.369 µM | – | –
13 | CCNC(=O)[C@H]1O[C@@H](n2cnc3c(NNC(=O)c4ccc(Cl)cc4)ncnc32)[C@H](O)[C@@H]1O | 20% | > 5 µM | > 5 µM | 5% | > 5 µM | 6% | > 5 µM | 8% | –
14 | CCNC(=O)[C@H]1O[C@@H](n2cnc3c(NNC(=O)c4ccc(C)s4)ncnc32)[C@H](O)[C@@H]1O | 19% | > 5 µM | 2.1 µM | – | 1.1 µM | – | – | – | –
15 | CCNC(=O)[C@H]1O[C@@H](n2cnc3c(NNC(=O)c4ccc(C)o4)ncnc32)[C@H](O)[C@@H]1O | 15% | > 5 µM | 1.6 µM | – | – | – | – | – | –
16 | CCNC(=O)[C@H]1O[C@@H](n2cnc3c(NNC(=O)c4cccs4)nc(Cl)nc32)[C@H](O)[C@@H]1O | 12% | > 5 µM | 1.7 µM | – | – | – | – | – | –
17 | CCNC(=O)[C@H]1O[C@@H](n2cnc3c(NNC(=O)c4ccsc4)nc(Cl)nc32)[C@H](O)[C@@H]1O | 18% | > 5 µM | 3.3 µM | – | – | – | – | – | –
18 | CCNC(=O)[C@H]1O[C@@H](n2cnc3c(NNC(=O)c4ccccc4)ncnc32)[C@H](O)[C@@H]1O | 8% | > 5 µM | > 5 µM | 35% | > 5 µM | 10% | > 5 µM | 18% | –
